This is a sample that favours compounds with a hit; in the whole collection about 1.8% have one here.
NSD2 HMT inh: inhibitors of human histone methyltransferase NSD2; 310,000 compounds, 0.54% hits; O96028; NSD2 peptide methylation, AlphaScreen, 120 min; inhibition, % at 12.5 µM; in the data active means inhibition above about 50%
Target sequence (O96028 whole entry, looked up): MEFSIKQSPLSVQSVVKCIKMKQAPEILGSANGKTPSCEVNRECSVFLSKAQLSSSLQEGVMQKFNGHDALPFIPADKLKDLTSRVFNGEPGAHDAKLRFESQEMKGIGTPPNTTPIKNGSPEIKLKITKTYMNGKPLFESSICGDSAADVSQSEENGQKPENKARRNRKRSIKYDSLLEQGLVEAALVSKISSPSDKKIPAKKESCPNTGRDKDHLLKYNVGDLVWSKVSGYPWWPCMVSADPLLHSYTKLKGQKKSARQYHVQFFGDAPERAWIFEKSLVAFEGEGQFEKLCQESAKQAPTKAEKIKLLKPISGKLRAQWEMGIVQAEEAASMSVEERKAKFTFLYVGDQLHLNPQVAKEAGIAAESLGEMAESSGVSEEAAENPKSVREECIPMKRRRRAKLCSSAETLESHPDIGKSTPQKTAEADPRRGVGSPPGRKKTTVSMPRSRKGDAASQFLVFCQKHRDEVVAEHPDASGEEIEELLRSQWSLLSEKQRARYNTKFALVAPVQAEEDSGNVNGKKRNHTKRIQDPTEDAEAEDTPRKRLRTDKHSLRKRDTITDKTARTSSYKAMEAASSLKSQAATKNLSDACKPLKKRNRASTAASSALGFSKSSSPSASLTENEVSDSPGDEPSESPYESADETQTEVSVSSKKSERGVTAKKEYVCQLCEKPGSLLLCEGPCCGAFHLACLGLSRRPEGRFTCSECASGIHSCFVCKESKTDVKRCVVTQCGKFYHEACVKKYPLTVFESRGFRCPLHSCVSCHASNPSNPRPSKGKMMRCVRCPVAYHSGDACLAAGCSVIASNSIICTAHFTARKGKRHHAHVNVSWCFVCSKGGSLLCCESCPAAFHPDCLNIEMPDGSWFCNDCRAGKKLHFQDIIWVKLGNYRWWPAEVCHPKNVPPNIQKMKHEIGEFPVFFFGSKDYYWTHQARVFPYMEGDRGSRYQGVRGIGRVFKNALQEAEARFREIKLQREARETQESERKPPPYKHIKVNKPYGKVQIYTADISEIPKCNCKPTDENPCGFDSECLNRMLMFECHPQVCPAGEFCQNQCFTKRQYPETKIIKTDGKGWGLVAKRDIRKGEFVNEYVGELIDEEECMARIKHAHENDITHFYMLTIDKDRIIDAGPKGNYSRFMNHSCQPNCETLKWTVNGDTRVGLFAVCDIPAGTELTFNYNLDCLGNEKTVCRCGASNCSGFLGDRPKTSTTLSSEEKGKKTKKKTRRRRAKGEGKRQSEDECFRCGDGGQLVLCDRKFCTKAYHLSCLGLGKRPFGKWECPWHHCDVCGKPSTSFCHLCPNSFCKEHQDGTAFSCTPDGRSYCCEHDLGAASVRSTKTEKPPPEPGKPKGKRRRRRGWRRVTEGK
TDP2 inh: blocks human TDP2 phosphodiesterase activity | O95551 | recombinant TDP2, T5PNP hydrolysis, p-nitrophenol absorbance 415 nm | inhibition, % at 12.8 µM | 370,000 compounds, 0.34% hits | AID 720702;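 active means inhibition above the mean of all tested compounds plus 3 SD, set per campaign, cut at about 25% in these data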;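 further: 0% = DMSO with enzyme and 100% = buffer with substrate but no TDP2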
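System: recombinant human TDP2 / Amount: 120 nM TDP2 per well / Also added: 5 mM T5PNP chromogenic substrate / Doses: 12.8 µM single point, 1% DMSO / Incubation: 2 h at 37 °C / Detection: p-Nitrophenol epi absorbance / Evaluation: % inhibition relative to enzyme-containing and enzyme-free wells / Repeats: singlicate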
LEDGF integ inh: blocks HIV-1 LEDGF/p75-dependent DNA integration; TR-FRET IN-LEDGF/p75 DNA integration, Eu/Cy5; inhibition, % at 3.7 µM; 370,000 compounds, 0.64% hits; AID 743269;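 active means inhibition above the screen-wide mean plus 3 SD, cut at about 13% in these data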;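 further: signal is the Cy5 over europium emission ratio at 671 and 618 nm; 0% = plate median of compound wells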
MBD2 DNA inh: inhibitors of human MBD2 binding to methylated oligonucleotide. 370,000 compounds, 0.31% hits. AID 686964. TR-FRET. Q9UBB5. inhibition, % at 4.4 µM; in the data active means inhibition above about 13%
CASP6 VEID inh: caspase-6 (human) enzyme inhibition; P55212; purified caspase-6, Z-VEID-R110 cleavage fluorescence; inhibition, % at 12.5 µM; 350,000 compounds, 0.53% hits; AID 686996;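 active means mean inhibition across replicates at least about 35%, with every replicate also reaching that limit, limit read from the data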;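 further: 0% = median of neutral control wells and 100% = no fluorescence left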
UHRF1 MBD2 ctr: human UHRF1 methylated DNA binding inhibitors. UHRF1 binding to methylated oligo, TR-FRET. AID 687016. 370,000 compounds, 0.75% hits. inhibition, % at 4.4 µM; in the data active means inhibition above about 21%;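 further: UHRF1 SRA domain binding a hemimethylated CpG hairpin DNA probe; 0% = median of test compound wells and 100% = reference inhibitor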
IN multimer act: counter-screen for LEDGF/p75 integration inhibitors: HIV-1 integrase multimerization activators. activation, % at 7.7 µM. TR-FRET HIV-1 integrase multimerization, biochemical. AID 1053131. shares compounds with LEDGF integ inh. 2,000 compounds, 17% hits; in the data active means activation above about 8.9%
TR-FRET interf: counter-screen for LEDGF/p75 integration inhibitors: TR-FRET optical interference; 2,000 tested, under 10 active; AID 1053135; inhibition, % at 7.7 µM; TR-FRET optical interference counterscreen, HIV-1 IN multimerization; shares compounds with LEDGF integ inh;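 active means inhibition above the mean over all tested compounds plus 3 SD, which no compound reached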;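 further: 0% = integrase with antibodies and DMSO and 100% = antibodies without integrase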
IN-LEDGF confirm: confirmation of HIV-1 LEDGF/p75-dependent integration inhibitors | 2,000 compounds, 36% hits | inhibition, % at 3.7 µM | AID 1053136 | TR-FRET LEDGF/p75-dependent HIV-1 integration, biochemical | shares compounds with LEDGF integ inh; in the data active means inhibition above about 14%
* = called active by the depositor.

`COc1cc(/C=C2/C(=O)N(c3ccc(C)c(C)c3)N=C2C)cc([N+](=O)[O-])c1O` gave NSD2 HMT inh 37.4, TDP2 inh 19.0, LEDGF integ inh -2.9, MBD2 DNA inh -1.4, CASP6 VEID inh 3.2 and UHRF1 MBD2 ctr -9.1.
CC(C)c1ccccc1NC(=O)CN1C(=O)c2ccccc2C1=O was read as NSD2 HMT inh -2.1, TDP2 inh -8.0, LEDGF integ inh 73.0*, MBD2 DNA inh -4.8, CASP6 VEID inh -0.5, UHRF1 MBD2 ctr 0.6, IN multimer act -1.8, TR-FRET interf 9.1 and IN-LEDGF confirm 1.6.
Screening Nc1cc(Cl)ccc1N1C(=O)CCC1=O returned NSD2 HMT inh 31.9, TDP2 inh -0.1, LEDGF integ inh 1.1, MBD2 DNA inh 4.7, CASP6 VEID inh 0.7 and UHRF1 MBD2 ctr -0.1.
Nc1c(Br)cc2c(c1Br)C(O)c1ccccc1-2 (stereo not drawn) was read as NSD2 HMT inh -1.8, TDP2 inh 0.1, LEDGF integ inh 25.9*, MBD2 DNA inh -0.5, CASP6 VEID inh -4.0, UHRF1 MBD2 ctr -1.6, IN multimer act 5.0, TR-FRET interf -25.3 and IN-LEDGF confirm -0.5.
Screening Cc1ccc(NC(=O)C2CCCN2C(=O)NC2CCCCC2)cc1C (stereo not drawn) returned NSD2 HMT inh -7.1, TDP2 inh -15.7, LEDGF integ inh 53.3*, MBD2 DNA inh 2.4, CASP6 VEID inh 2.2, UHRF1 MBD2 ctr 6.3, IN multimer act -3.5, TR-FRET interf 17.9 and IN-LEDGF confirm 5.1.
`Cc1ccc(CNC(=O)c2cc3c(=O)n4ccccc4nc3n(Cc3ccco3)c2=N)cc1` gave NSD2 HMT inh -1.4, TDP2 inh -8.5, LEDGF integ inh 15.5*, MBD2 DNA inh -4.5, CASP6 VEID inh 0.0, UHRF1 MBD2 ctr -4.3, IN multimer act 9.2*, TR-FRET interf -33.3 and IN-LEDGF confirm 21.2*.
Screening Cc1noc(C)c1-c1ccc(C(=O)NCC2CC2)c2occc12 returned NSD2 HMT inh 0.1, TDP2 inh 1.6, LEDGF integ inh 0.2, MBD2 DNA inh -0.1, CASP6 VEID inh 3.1 and UHRF1 MBD2 ctr -1.0.
`CC=Cc1ccc2n(c1=O)C[C@H]1[C@H](CO)[C@@H](C(=O)NCC3CC3)[C@@H]2N1C(=O)c1ccccc1` (mixture of isomers) gave CASP6 VEID inh 1.0.
Screening CCOC(=O)C(C(C)=O)c1c(Br)c(O)c(O)c2c(C(=O)c3ccc(C)cc3)coc12 (stereo not drawn) returned NSD2 HMT inh 1.4, TDP2 inh -2.7, LEDGF integ inh 26.1*, MBD2 DNA inh -5.4, UHRF1 MBD2 ctr -0.8, IN multimer act -2.3, TR-FRET interf 11.8 and IN-LEDGF confirm 14.3*.
COc1ccc(-c2csc(NC(=O)c3ccccc3F)c2C(=O)O)cc1 was read as NSD2 HMT inh -0.3, TDP2 inh -4.5, LEDGF integ inh 15.2*, MBD2 DNA inh 5.8, CASP6 VEID inh 2.4, UHRF1 MBD2 ctr -0.6, IN multimer act 3.2, TR-FRET interf -11.4 and IN-LEDGF confirm 9.9.
`O=[N+]([O-])c1c(NCCCO)cc(SCc2ccco2)c2nonc12` gave NSD2 HMT inh 3.5, TDP2 inh 21.3, LEDGF integ inh 38.1*, MBD2 DNA inh 7.2, CASP6 VEID inh 19.5, UHRF1 MBD2 ctr 34.5*, IN multimer act 4.5, TR-FRET interf -22.7 and IN-LEDGF confirm 1.0.
`COc1ccc(/C=N/Nc2nonc2N)cc1OC` gave NSD2 HMT inh -1.7, TDP2 inh 0.4, LEDGF integ inh 4.0, MBD2 DNA inh 0.4 and UHRF1 MBD2 ctr -4.5.
`COc1ccc(C(=O)CSc2nnc(-c3ccco3)c(-c3ccco3)n2)cc1` gave NSD2 HMT inh 2.4, TDP2 inh 11.4, LEDGF integ inh 15.3*, MBD2 DNA inh 2.6, CASP6 VEID inh -0.1, UHRF1 MBD2 ctr 3.0, IN multimer act 13.2*, TR-FRET interf -47.4 and IN-LEDGF confirm 41.5*.
COc1ccc2c3c(n(C)c2c1)[C@@H](CO)N(C(=O)c1ccncc1)CC31CN(C(C)=O)C1 was read as CASP6 VEID inh 2.2.
Screening CC1=C(C(N)=O)C(c2ccccc2)n2nc(-c3ccncc3)nc2N1 (stereo not drawn) returned NSD2 HMT inh 8.0, TDP2 inh 11.4, LEDGF integ inh -0.3, MBD2 DNA inh 0.6 and UHRF1 MBD2 ctr -2.0.
C[C@H]1CN([C@@H](C)CO)C(=O)Cc2cc(NC(=O)Cc3cn(C)c4ccccc34)ccc2O[C@H]1CN(C)S(C)(=O)=O was read as CASP6 VEID inh 2.5.
Cc1ccc2nc(-c3ccc(Cl)cc3)c(Cc3ccsc3)n2c1 was read as TDP2 inh 2.3, LEDGF integ inh -0.8, MBD2 DNA inh -2.1, CASP6 VEID inh 0.4 and UHRF1 MBD2 ctr 14.7.
For O=C(C[C@H]1CC[C@H]2[C@@H](COC[C@H](O)CN2C(=O)c2ccccc2)O1)N1CCOCC1 the results were CASP6 VEID inh -0.3.
For CCCN1CN=C(NS(=O)(=O)c2ccc(C)cc2)NC1 the results were NSD2 HMT inh -2.2, TDP2 inh 12.3, LEDGF integ inh 1.3, MBD2 DNA inh 2.3, CASP6 VEID inh -4.8 and UHRF1 MBD2 ctr 0.6.
Screening O=C(c1ccc2c(c1)N(Cc1ccccc1F)C(=O)c1ccccc1S2)N1CCOCC1 returned NSD2 HMT inh -1.0, TDP2 inh 1.0, LEDGF integ inh 30.0*, MBD2 DNA inh 1.3, CASP6 VEID inh 2.2, UHRF1 MBD2 ctr -1.3, IN multimer act 0.5, TR-FRET interf -2.6 and IN-LEDGF confirm -7.4.
O=C(O)c1cccc2cccc(-c3c4ccc(=O)c(O)c-4oc4c(O)c(O)ccc34)c12 was read as TDP2 inh 19.3, LEDGF integ inh 89.7*, MBD2 DNA inh 66.5*, CASP6 VEID inh 98.6*, UHRF1 MBD2 ctr 91.6*, IN multimer act 70.8*, TR-FRET interf -356.4 and IN-LEDGF confirm 93.4*.
`Cc1ccc(CSc2nnc(C)c(=O)n2N)cc1` gave NSD2 HMT inh -1.4, TDP2 inh -16.4, LEDGF integ inh 1.1, MBD2 DNA inh 1.8, CASP6 VEID inh 1.8 and UHRF1 MBD2 ctr -0.7.
For COc1ccc(/C=N/Nc2nc(N)cc(Cl)n2)cc1OC the results were NSD2 HMT inh 1.6, TDP2 inh 0.0, LEDGF integ inh 28.3*, MBD2 DNA inh -2.3, CASP6 VEID inh 2.6, UHRF1 MBD2 ctr -3.4, IN multimer act 2.6, TR-FRET interf -13.1 and IN-LEDGF confirm -5.3.
